Assay results: ChEMBL document CHEMBL1154153, “Design, synthesis and antimycobacterial activity of some novel imidazo[1,2-c]pyrimidines” (2009)
Values after ≈ are worked out from the molar mass of the structure shown.

How the values were obtained:
Format in all cases: functional
[1] = tested on: Mycobacterium tuberculosis; test: Antimycobacterial activity against Mycobacterium tuberculosis H37Rv after 21 days by serial dilution technique; conditions: 504 h
Method in brief: (§1)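 H37Rv kept on L–J medium at 37 °C. Inoculum made by homogenizing growth with glass beads in Tween-albumin Middlebrook 7H9, letting large particles settle, and adjusting the supernatant to 3 ×10⁸ CFU by McFarland standard, with CFU/mL checked by plating. 0.1 mL went onto L–J slants with Gruft supplement holding serially diluted compound. Incubated 37 °C, read at 14, 21, 30 days. MIC was the lowest concentration with clear tubes; triplicate.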

[2] = tested on: Mycobacterium tuberculosis; test: Antimycobacterial activity against Mycobacterium tuberculosis H37Rv after 30 days by serial dilution technique; method in brief: as §1
[3] = tested on: Mycobacterium tuberculosis; test: Antimycobacterial activity against Mycobacterium tuberculosis H37Rv after 14 days by serial dilution technique; conditions: 336 h; method in brief: as §1

| Structure (SMILES) | MIC [1] [µg/mL] | MIC [2] [µg/mL] | MIC [3] [µg/mL] |
| --- | --- | --- | --- |
| CCOC(=O)C1=C(Nc2ccc(F)cc2)N=C(c2ccccc2)N2CCN=C12 | 5 (≈ 13.2 µM) | 20 (≈ 52.9 µM) | 5 (≈ 13.2 µM) |
| CCOC(=O)C1=C(Nc2ccccc2OC)N=C(c2ccccc2)N2CCN=C12 | > 200 | > 200 | > 200 |
| CCOC(=O)C1=C(Nc2cccc(Cl)c2)N=C(c2ccccc2)N2CCN=C12 | > 200 | > 200 | > 200 |
| CCOC(=O)C1=C(Nc2cccc(Cl)c2)N=CN2CCN=C12 | > 200 | > 200 | > 200 |
| CCNC1=C(C(=O)OCC)C2=NCCN2C(c2ccccc2)=N1 | > 200 | > 200 | > 200 |
| CCOC(=O)C1=C(Nc2ccc(C)cc2)N=CN2CCN=C12 | 5 (≈ 16.8 µM) | 50 (≈ 168 µM) | 5 (≈ 16.8 µM) |
| CCOC(=O)C1=C(Nc2ccccc2C)N=CN2CCN=C12 | > 200 | > 200 | > 200 |
| CCOC(=O)C1=C(Nc2ccccc2)N=CN2CCN=C12 | 20 (≈ 70.3 µM) | 50 (≈ 176 µM) | 20 (≈ 70.3 µM) |
| CCOC(=O)C1=C(Nc2cccc(C(F)(F)F)c2)N=CN2CCN=C12 | 100 (≈ 284 µM) | > 200 | 100 (≈ 284 µM) |
| CCOC(=O)C1=C(Nc2ccc(OC)cc2)N=CN2CCN=C12 | 2 (≈ 6.36 µM) | 20 (≈ 63.6 µM) | 2 (≈ 6.36 µM) |
| CCOC(=O)C1=C(NCc2ccccc2)N=CN2CCN=C12 | 20 (≈ 67 µM) | 100 (≈ 335 µM) | 20 (≈ 67 µM) |
| CCOC(=O)C1=C(Nc2ccc(Cl)cc2)N=C(c2ccccc2)N2CCN=C12 | 20 (≈ 50.7 µM) | 50 (≈ 127 µM) | 20 (≈ 50.7 µM) |
| CCOC(=O)C1=C(NC)N=CN2CCN=C12 | > 200 | > 200 | > 200 |
| CCOC(=O)C1=C(Nc2ccc(Br)cc2)N=C(c2ccccc2)N2CCN=C12 | 100 (≈ 228 µM) | > 200 | 100 (≈ 228 µM) |
| CCOC(=O)C1=C(Nc2ccccc2Cl)N=CN2CCN=C12 | > 200 | > 200 | > 200 |
| CCOC(=O)C1=C(Nc2ccccc2Cl)N=C(c2ccccc2)N2CCN=C12 | > 200 | > 200 | > 200 |

| Structure (SMILES) | MIC [1] [µg/mL] | MIC [2] [µg/mL] | MIC [3] [µg/mL] |
| --- | --- | --- | --- |
| CCOC(=O)C1=C(Nc2ccccc2OC)N=CN2CCN=C12 | > 200 | > 200 | > 200 |
| CCOC(=O)C1=C(Nc2ccc(F)cc2)N=CN2CCN=C12 | 5 (≈ 16.5 µM) | 20 (≈ 66.2 µM) | 5 (≈ 16.5 µM) |
| CCOC(=O)C1=C(Nc2ccccc2C)N=C(c2ccccc2)N2CCN=C12 | 100 (≈ 267 µM) | > 200 | 100 (≈ 267 µM) |
| CCOC(=O)C1=C(Nc2ccccc2F)N=CN2CCN=C12 | 5 (≈ 16.5 µM) | 50 (≈ 165 µM) | 5 (≈ 16.5 µM) |
| CCOC(=O)C1=C(Nc2cccc(C)c2)N=CN2CCN=C12 | > 200 | > 200 | > 200 |
| CCOC(=O)C1=C(Nc2ccc(C)cc2)N=C(c2ccccc2)N2CCN=C12 | 100 (≈ 267 µM) | > 200 | 100 (≈ 267 µM) |
| CO[C@H]1/C=C/O[C@@]2(C)Oc3c(C)c(O)c4c(c3C2=O)C2=NC3(CCN(CC(C)C)CC3)NC2=C(NC(=O)/C(C)=C\C=C\[C@H](C)[C@H](O)[C@@H](C)[C@@H](O)[C@@H](C)[C@H](OC(C)=O)[C@@H]1C)C4=O [RIFABUTIN] | 0.05 (≈ 0.059 µM) | 0.05 (≈ 0.059 µM) | 0.05 (≈ 0.059 µM) |
| CCOC(=O)C1=C(Nc2ccc(Br)cc2)N=CN2CCN=C12 | 50 (≈ 138 µM) | 100 (≈ 275 µM) | 50 (≈ 138 µM) |
| CCOC(=O)C1=C(Nc2ccc(OC)cc2)N=C(c2ccccc2)N2CCN=C12 | 5 (≈ 12.8 µM) | 50 (≈ 128 µM) | 5 (≈ 12.8 µM) |
| CCNC1=C(C(=O)OCC)C2=NCCN2C=N1 | > 200 | > 200 | > 200 |
| NCC[C@H](O)C(=O)N[C@@H]1C[C@H](N)[C@@H](O[C@H]2O[C@H](CN)[C@@H](O)[C@H](O)[C@H]2O)[C@H](O)[C@H]1O[C@H]1O[C@H](CO)[C@@H](O)[C@H](N)[C@H]1O [AMIKACIN] | 2 (≈ 3.42 µM) | 2 (≈ 3.42 µM) | 2 (≈ 3.42 µM) |
| CCOC(=O)C1=C(Nc2ccc(Cl)cc2)N=CN2CCN=C12 | 5 (≈ 15.7 µM) | 20 (≈ 62.7 µM) | 5 (≈ 15.7 µM) |
| CCOC(=O)C1=C(NCc2ccccc2)N=C(c2ccccc2)N2CCN=C12 | > 200 | > 200 | > 200 |
| CCOC(=O)C1=C(Nc2ccccc2)N=C(c2ccccc2)N2CCN=C12 | 50 (≈ 139 µM) | 100 (≈ 277 µM) | 50 (≈ 139 µM) |
| CCOC(=O)C1=C(Nc2ccccc2F)N=C(c2ccccc2)N2CCN=C12 | > 200 | > 200 | > 200 |
| CCOC(=O)C1=C(NC)N=C(c2ccccc2)N2CCN=C12 | > 200 | > 200 | > 200 |
